# Measured values as given in ChEMBL document CHEMBL1136006, “New PET imaging agent for the serotonin transporter: [(18)F]ACF (2-[(2-amino-4-chloro-5-fluorophenyl)thio]-N,N-dimethyl-benzenmethanamine)” (J Med Chem, 2002).
# Columns and labels:
# Rattus norvegicus [1] = species: Rattus norvegicus; assay: Organ distribution of [18F]ACF radiolabeled compound in rat spleen after 240 min; format: ADME, organism-based; settings: in vivo, 4 h
# Summary of the method: (§1)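 Rats, three per time point, under ether anesthesia; 30 μCi tracer in 0.2 mL saline injected into femoral vein. Sacrificed by cardiac excision under ether at 2, 30, 60, 120 or 240 min. Organs removed, weighed and counted; % dose/organ calculated against counts of 1% of initial dose counted at the same time. Average of three rats ± SD.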
# Rattus norvegicus [2] = assay: Ratio of effect of pretreatment with methylphenidate with a dose of 2 mg/kg (i.v.) on specific binding of [18F]ACF in rat brain cerebellum to that of cerebellum; format: ADME, organism-based; design: dose 2 mg/kg, route intravenous; settings: in vivo, iv
# Summary of the method: (§2)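 Rats (three per point) pretreated iv with competing drug at 2 mg/kg or saline (control) 5 min before iv [18F]ACF (50 μCi). At 1 h post tracer, brain regions (cortex, striatum, hippocampus, cerebellum, hypothalamus, remainder) dissected, weighed, counted as % dose/g and expressed as ratio to cerebellum. Average ± SD; ANOVA with Dunnett's test vs saline controls, p < 0.05.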
# Rattus norvegicus [3] = species: Rattus norvegicus; assay: Ratio of regional brain distribution of [18F]-ACF radiolabeled compound in rat striatum to that of cerebellum after 120 min; format: ADME, organism-based; settings: in vivo, 2 h
# Summary of the method: (§3)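 Rats (three per group) under ether anesthesia got 30 μCi tracer in 0.2 mL saline into the femoral vein and were killed by cardiac excision at the stated time. Cortex, striatum, hippocampus, cerebellum, hypothalamus and the rest of brain were dissected, weighed and gamma counted. %dose/g was taken against counts of a diluted initial dose. Regional ratios are each region's %dose/g over cerebellum's. Mean ± SD.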
# Rattus norvegicus [4] = assay: Effect of pretreatment with nisoxatine with a dose of 2 mg/kg (i.v.) on specific binding of [18F]ACF in rat brain cortex; format: ADME, organism-based; design: dose 2 mg/kg, route intravenous; settings: in vivo, iv
# Summary of the method: (§4)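 Rats pretreated iv with drug (2 mg/kg) or saline 5 min before iv [18F]ACF (50 μCi). Sacrificed 1 h after tracer. Brain regions were dissected, weighed and counted, and % dose/g was calculated against a diluted initial dose. Drug-treated rats were compared with saline controls by ANOVA/Dunnett's test (p<0.05). Three rats per point, average ± SD.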
# Rattus norvegicus [5] = species: Rattus norvegicus; assay: Ratio of regional brain distribution of [18F]-ACF radiolabeled compound in rat cerebellum to that of cerebellum after 120 min; format: ADME, organism-based; settings: in vivo, 2 h
# Summary of the method: (§5)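 Rats, three per time point, given 30 μCi tracer in 0.2 mL saline into femoral vein under ether anesthesia; killed at 2, 30, 60, 120 or 240 min. Cortex, striatum, hippocampus, cerebellum, hypothalamus and rest of brain dissected, weighed, counted; % dose/g against diluted initial dose, then each region divided by cerebellum. Average of three rats ± SD.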
# Rattus norvegicus [6] = species: Rattus norvegicus; assay: Regional brain distribution of [18F]-ACF radiolabeled compound in rat striatum after 2 min; format: ADME, organism-based; settings: in vivo; summary of the method: as §3
# Rattus norvegicus [7] = species: Rattus norvegicus; assay: Regional brain distribution of [18F]ACF radiolabeled compound in rat cortex after 120 min; format: ADME, organism-based; settings: in vivo, 2 h; summary of the method: as §3
# Rattus norvegicus [8] = species: Rattus norvegicus; assay: Ratio of regional brain distribution of [18F]-ACF radiolabeled compound in rat cortex to that of cerebellum after 240 min; format: ADME, organism-based; settings: in vivo, 4 h; summary of the method: as §5
# Rattus norvegicus [9] = assay: Effect of pretreatment with nisoxatine with a dose of 2 mg/kg (i.v.) on specific binding of [18F]ACF in rat brain striatum; format: ADME, organism-based; design: dose 2 mg/kg, route intravenous; settings: in vivo, iv; summary of the method: as §4
# Rattus norvegicus [10] = species: Rattus norvegicus; assay: Regional brain distribution of [18F]-ACF radiolabeled compound in rat remainder (rest of brain) after 240 min; format: ADME, organism-based; settings: in vivo, 4 h; summary of the method: as §3
# Rattus norvegicus [11] = species: Rattus norvegicus; assay: Ratio of regional brain distribution of [18F]-ACF radiolabeled compound in rat hippocampus to that of cerebellum after 30 min; format: ADME, organism-based; settings: in vivo, 0.5 h; summary of the method: as §5
# Rattus norvegicus [12] = species: Rattus norvegicus; assay: Regional brain distribution of [18F]-ACF radiolabeled compound in rat cerebellum after 2 min; format: ADME, organism-based; settings: in vivo; summary of the method: as §3
# Rattus norvegicus [13] = species: Rattus norvegicus; assay: Organ distribution of [18F]-ACF radiolabeled compound in rat bone after 30 min; format: ADME, organism-based, Bone element; settings: in vivo, 0.5 h
# Summary of the method: (§6)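 Under ether anesthesia, 30 μCi no-carrier-added tracer in 0.2 mL saline injected into the femoral vein. Rats killed by cardiac excision at the stated time. Organs were removed, weighed and counted; % dose/organ was calculated against counts of a 1% initial-dose standard. Three rats per time, average ± SD.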
# Rattus norvegicus [14] = species: Rattus norvegicus; assay: Organ distribution of [18F]ACF radiolabeled compound in rat skin after 2 min; format: ADME, organism-based; settings: in vivo; summary of the method: as §1
# Rattus norvegicus [15] = species: Rattus norvegicus; assay: Organ distribution of [18F]ACF radiolabeled compound in rat kidney after 120 min; format: ADME, organism-based; settings: in vivo, 2 h; summary of the method: as §1
# Rattus norvegicus [16] = species: Rattus norvegicus; assay: Ratio of regional brain distribution of [18F]-ACF radiolabeled compound in rat remainder to that of cerebellum after 120 min; format: ADME, organism-based; settings: in vivo, 2 h; summary of the method: as §3
# Rattus norvegicus [17] = species: Rattus norvegicus; assay: Regional brain distribution of [18F]-ACF radiolabeled compound in rat hypothalamus after 240 min; format: ADME, organism-based; settings: in vivo, 4 h; summary of the method: as §3
# Rattus norvegicus [18] = species: Rattus norvegicus; assay: Organ distribution of [18F]-ACF radiolabeled compound in rat skin after 120 min; format: ADME, organism-based; settings: in vivo, 2 h; summary of the method: as §6
# Rattus norvegicus [19] = species: Rattus norvegicus; assay: Organ distribution of [18F]-ACF radiolabeled compound in rat muscle after 120 min; format: ADME, organism-based, Muscle tissue; settings: in vivo, 2 h; summary of the method: as §6
# Rattus norvegicus [20] = assay: Ratio of effect of pretreatment with (+)-McN5652 with a dose of 2 mg/kg (i.v.) on specific binding of [18F]ACF in rat brain cerebellum to that of cerebellum; format: ADME, organism-based; design: dose 2 mg/kg, route intravenous; settings: in vivo, iv; summary of the method: as §2
# Rattus norvegicus [21] = species: Rattus norvegicus; assay: Organ distribution of [18F]ACF radiolabeled compound in rat liver after 2 min; format: ADME, organism-based; settings: in vivo; summary of the method: as §1
# Rattus norvegicus [22] = species: Rattus norvegicus; assay: Organ distribution of [18F]ACF radiolabeled compound in rat brain after 120 min; format: ADME, organism-based; settings: in vivo, 2 h; summary of the method: as §1
# Rattus norvegicus [23] = assay: Effect of pretreatment with methylphenidate with a dose of 2 mg/kg (i.v.) on specific binding of [18F]ACF in rat brain hypothalamus; format: ADME, organism-based; design: dose 2 mg/kg, route intravenous; settings: in vivo, iv; summary of the method: as §4
# Rattus norvegicus [24] = species: Rattus norvegicus; assay: Regional brain distribution of [18F]-ACF radiolabeled compound in rat cortex after 2 min; format: ADME, organism-based; settings: in vivo; summary of the method: as §3
# Rattus norvegicus [25] = assay: Ratio of effect of pretreatment with methylphenidate with a dose of 2 mg/kg (i.v.) on specific binding of [18F]ACF in rat brain hypothalamus to that of cerebellum; format: ADME, organism-based; design: dose 2 mg/kg, route intravenous; settings: in vivo, iv; summary of the method: as §2
# Rattus norvegicus [26] = assay: Ratio of effect of pretreatment with nisoxatine with a dose of 2 mg/kg (i.v.) on specific binding of [18F]ACF in rat brain remainder to that of cerebellum; format: ADME, organism-based; design: dose 2 mg/kg, route intravenous; settings: in vivo, iv; summary of the method: as §2
# Rattus norvegicus [27] = species: Rattus norvegicus; assay: Regional brain distribution of [18F]-ACF radiolabeled compound in rat hypothalamus after 2 min; format: ADME, organism-based; settings: in vivo; summary of the method: as §3
# Rattus norvegicus [28] = species: Rattus norvegicus; assay: Organ distribution of [18F]ACF radiolabeled compound in rat heart after 120 min; format: ADME, organism-based; settings: in vivo, 2 h; summary of the method: as §1
# [29] = Effect of pretreatment with nisoxatine with a dose of 2 mg/kg (i.v.) on specific binding of [18F]ACF in rat brain cerebellum; format: functional, organism-based; design: dose 2 mg/kg; summary of the method: as §4
# Rattus norvegicus [30] = species: Rattus norvegicus; assay: Ratio of regional brain distribution of [18F]ACF radiolabeled compound in rat hippocampus to that of cerebellum after 120 min; format: ADME, organism-based; settings: in vivo, 2 h; summary of the method: as §3
# Rattus norvegicus [31] = assay: Effect of pretreatment with methylphenidate with a dose of 2 mg/kg (i.v.) on specific binding of [18F]-ACF in rat brain striatum; format: ADME, organism-based; design: dose 2 mg/kg, route intravenous; settings: in vivo, iv; summary of the method: as §4
# Rattus norvegicus [32] = assay: Effect of pretreatment with (+)-McN5652 with a dose of 2 mg/kg (i.v.) on specific binding of [18F]ACF in rat brain blood; format: ADME, organism-based; design: dose 2 mg/kg, route intravenous; settings: in vivo, iv; summary of the method: as §4
# Rattus norvegicus [33] = species: Rattus norvegicus; assay: Organ distribution of [18F]ACF radiolabeled compound in rat bone after 2 min; format: ADME, organism-based, Bone element; settings: in vivo; summary of the method: as §1
# Rattus norvegicus [34] = assay: Ratio of effect of pretreatment with (+)-McN5652 with a dose of 2 mg/kg (i.v.) on specific binding of [18F]ACF in rat brain remainder to that of cerebellum; format: ADME, organism-based; design: dose 2 mg/kg, route intravenous; settings: in vivo, iv; summary of the method: as §2
# Rattus norvegicus [35] = species: Rattus norvegicus; assay: Ratio of regional brain distribution of [18F]ACF radiolabeled compound in rat cortex to that of cerebellum after 30 min; format: ADME, organism-based; settings: in vivo, 0.5 h; summary of the method: as §3
# Rattus norvegicus [36] = species: Rattus norvegicus; assay: Organ distribution of [18F]-ACF radiolabeled compound in rat brain after 60 min; format: ADME, organism-based; settings: in vivo, 1 h; summary of the method: as §6
compound,measurement,setting,value
CN(C)Cc1ccccc1Sc1cc(F)c(Cl)cc1N,Dose/g,Rattus norvegicus [1],0.03 % dose/organ
same,Ratio,Rattus norvegicus [2],1
same,Ratio,Rattus norvegicus [3],2.97
same,Dose/g,Rattus norvegicus [4],0.37%
same,Ratio,Rattus norvegicus [5],1
same,Dose/g,Rattus norvegicus [6],1.78%
same,Dose/g,Rattus norvegicus [7],0.09%
same,Ratio,Rattus norvegicus [8],1.52
same,Dose/g,Rattus norvegicus [9],0.47%
same,Dose/g,Rattus norvegicus [10],0.03%
same,Ratio,Rattus norvegicus [11],1.89
same,Dose/g,Rattus norvegicus [12],1.33%
same,Dose/g,Rattus norvegicus [13],0.04 % dose/organ
same,Dose/g,Rattus norvegicus [14],4.76 % dose/organ
same,Dose/g,Rattus norvegicus [15],0.78 % dose/organ
same,Ratio,Rattus norvegicus [16],2.34
same,Dose/g,Rattus norvegicus [17],0.05%
same,Dose/g,Rattus norvegicus [18],2.61 % dose/organ
same,Dose/g,Rattus norvegicus [19],4.02 % dose/organ
same,Ratio,Rattus norvegicus [20],1
same,Dose/g,Rattus norvegicus [21],9.41 % dose/organ
same,Dose/g,Rattus norvegicus [22],0.21 % dose/organ
same,Dose/g,Rattus norvegicus [23],0.52%
same,Dose/g,Rattus norvegicus [24],2.31%
same,Ratio,Rattus norvegicus [25],3.05
same,Ratio,Rattus norvegicus [26],2.17
same,Dose/g,Rattus norvegicus [27],1.76%
same,Dose/g,Rattus norvegicus [28],0.06 % dose/organ
same,Dose/g,[29],0.19%
same,Ratio,Rattus norvegicus [30],2.67
same,Dose/g,Rattus norvegicus [31],0.47%
same,Dose/g,Rattus norvegicus [32],0.26%
same,Dose/g,Rattus norvegicus [33],0.01 % dose/organ
same,Ratio,Rattus norvegicus [34],1.37
same,Ratio,Rattus norvegicus [35],1.69
same,Dose/g,Rattus norvegicus [36],0.69 % dose/organ
